Compounds with a hit are over-represented: about 2.6% of the library has one in this group of screens.
SIAE inh = blocks human sialic acid acetylesterase | inhibition, % at 9.66 µM | Q9HAT2 | SIAE FP-Rh probe binding, fluorescence polarization | AID 1053197 | hit rate 0.69% among 370,000;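 active = inhibition above a cutoff: mean of compounds within the control limits plus 3 SD of those, cut at about 17% in these data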
HTRA1 inh = HTRA1 (human) protease inhibition; Q92743; recombinant HTRA1, FP-rhodamine activity-based probe, fluorescence polarization; inhibition, % at 5.96 µM; hit rate 0.5% among 340,000; AID 504803; in the data active = inhibition above about 36%
ABHD4 inh = ABHD4 (mouse) inhibition, primary FP screen; inhibition, % at 8.92 µM; purified mABHD4, FP-Rh probe fluorescence polarization; AID 720543; hit rate 0.54% among 370,000; Q8VD66;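 active = inhibition exceeding the mean over every tested compound plus 3 SD, cut at about 30% in these data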
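system = mouse ABHD4 enzyme, wild type | medium = HEPES pH 7.0, NaCl, Pluronic buffer | also added = FP-Rh probe | incubation = Enzyme–compound pre-incubation 45 min, then probe 60 min, both 25 °C | technique = fluorescence polarization, excitation 525 nm, emission 598 nm, BODIPY TMR filters | controls = S159A mutant high control, sample median low control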
TCR-CD3 inh = blocks the human TCR-CD3 interaction. TAMRA-labeled TCR probe fluorescence, biochemical. inhibition, % at 9.4 µM. hit rate 0.37% among 360,000. AID 651800;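 note: recombinant mutant TCR 2C K166C tagged with TAMRA read by polarization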
PRMT1 inh = inhibitors of human PRMT1; inhibition, % at 2.79 µM; hit rate 1.3% among 370,000; recombinant PRMT1, activity-based probe fluorescence polarization; Q99873;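 active = inhibition above about 21% made by adding two undisclosed values, limit read from the data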
Target sequence (Q99873 whole entry, looked up): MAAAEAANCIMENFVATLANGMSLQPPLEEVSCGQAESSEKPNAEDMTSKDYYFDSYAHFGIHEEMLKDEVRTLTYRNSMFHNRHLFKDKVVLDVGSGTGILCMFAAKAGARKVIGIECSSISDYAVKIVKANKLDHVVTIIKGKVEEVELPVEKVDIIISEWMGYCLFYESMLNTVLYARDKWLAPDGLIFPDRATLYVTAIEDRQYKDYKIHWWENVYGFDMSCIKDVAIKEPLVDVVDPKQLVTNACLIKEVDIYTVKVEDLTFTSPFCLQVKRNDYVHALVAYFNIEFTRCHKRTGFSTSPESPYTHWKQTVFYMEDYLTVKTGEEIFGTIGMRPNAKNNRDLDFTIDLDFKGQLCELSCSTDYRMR
BSA probe FL = interferes with TAMRA-BSA probe, flagging TCR-CD3 hits | inhibition, % at 9.4 µM | shares compounds with TCR-CD3 inh | TAMRA-labeled BSA probe fluorescence counterscreen | hit rate 10% among 1,200; in the data active = inhibition above about 23%
TCR-CD3 conf = TCR-CD3 interaction inhibition, confirmation. shares compounds with TCR-CD3 inh. TAMRA-labeled TCR probe fluorescence binding assay. inhibition, % at 9.4 µM. hit rate 48% among 1,200. AID 652036
A number is an active result; – = inactive; · = not tested or not shown. Cut-off read from the data, not from the text of the source, unless noted: active = inhibition above about 19%; inactive = the rest.

SMILES | SIAE inh | HTRA1 inh | ABHD4 inh | TCR-CD3 inh | PRMT1 inh | BSA probe FL | TCR-CD3 conf
O=C(CCNS(=O)(=O)c1ccc(Br)cc1)N1CCN(c2ccccc2O)CC1 | – | – | – | – | – | · | ·
COc1ccccc1-c1nnc(SCC(=O)Nc2ccc(N3CCOCC3)cc2)n1C | – | – | – | – | – | · | ·
O=C1CCCc2ccccc2N1Cc1ccc(F)cc1 | – | – | – | – | – | · | ·
N#CCC(=O)Nc1ccc(C(=O)OCC(=O)Nc2cccc(C(F)(F)F)c2)cc1 | – | – | – | 34.8 | – | – | –
COc1ccc(NC(=O)CCCNC(=O)Cn2cnc3sc(C)c(C)c3c2=O)c(OC)c1 | – | – | – | 72 | – | – | –
COC(=O)C1CCN(C(=O)c2cc(-c3ccco3)nc3ccccc23)CC1 | – | – | – | 27 | 22 | – | 31
NNC(=O)Cn1nc(Cc2ccccc2)n(N)c1=O | – | – | – | – | – | · | ·
CC(=O)Oc1ccc2occ(/C=N/c3cc(=O)[nH]c(=S)[nH]3)c(=O)c2c1 | – | – | – | 19.3 | – | – | –
CC(C)CC(C(=O)O)N1C(=O)C2C3CC(C2C1=O)C1C(c2ccccc2)c2sc(=O)[nH]c2SC31 (stereo unspecified) | – | – | – | – | – | · | ·
CCOc1ccccc1NC(=O)C(NCCN(C)C)c1ccccc1 (stereo unspecified) | – | – | – | – | – | · | ·
O=C(CCC(=O)Nc1ccc(F)cc1)N/N=C/c1ccc(O)cc1O | – | – | – | – | – | · | ·
O=C(CSC1CCc2ccccc21)NN=Cc1ccco1 (stereo unspecified) | – | · | – | – | – | · | ·
COCCNC(=O)CSCc1nc(-c2ccc(SC)cc2)oc1C | – | – | – | 33 | – | – | –
COC(=O)[C@]12C[C@H](CC(=O)NCc3ccc(C)o3)C(=O)N(CCC3=CCCCC3)C1=C[C@H](C1CCCC1)O[C@@H]2C | – | · | – | · | – | · | ·
CCCCCC(=O)NC(=S)NC1C2CC3CC(C2)CC1C3 (stereo unspecified) | – | – | – | 35 | – | – | 29
O=C(COC(=O)/C=C/c1ccccc1[N+](=O)[O-])NCc1ccco1 | – | – | – | – | – | · | ·
CCCn1c(CCC(=O)O)ccc1-c1cccs1 | – | – | – | – | – | · | ·
Oc1ccc(C=NNC(=S)Nc2ccc(F)cc2)c(O)c1 | – | – | – | 19.7 | – | – | –
COc1cc(O)c(/C=N/NC(=O)c2ccncc2)c(OC)c1[N+](=O)[O-] | – | – | – | 19 | – | – | 31
CN1CCN(C(=O)c2cc3c(c(-c4cccc(-c5cccnc5)c4)n2)[C@@H](CCO)N(C(=O)CC2CC2)C3)CC1 | – | · | – | 25.1 | – | – | –
CC1(C)SC2c3ccccc3C(=O)N2C1C(=O)O (stereo unspecified) | – | – | – | – | – | · | ·
CCCN(CC(=O)Nc1ccccc1C)C(=O)CCN1C(=O)c2cccc([N+](=O)[O-])c2C1=O | – | – | – | – | – | · | ·
Cc1ccc(Cc2c(-c3cccc(Br)c3)nc3ccc(C)cn23)cc1 | – | · | – | 77.3 | – | – | –
COc1cc(/C=C/C(C)=NNc2ccccc2)ccc1O | – | – | – | – | – | · | ·
CCOP(=O)(OCC)C(NC(=O)Nc1ccc(Cl)cc1)C(=O)N(CC)CC (stereo unspecified) | – | – | – | 21 | – | – | –
SMILES | SIAE inh | HTRA1 inh | ABHD4 inh | TCR-CD3 inh | PRMT1 inh | BSA probe FL | TCR-CD3 conf
O=C1CC(c2ccc(O)c(O)c2)Oc2cc(O)cc(O)c21 (stereo unspecified) | – | – | – | – | – | · | ·
O=C(CSc1ccccc1C(=O)O)Nc1ccc2c(c1)OCO2 | – | – | – | – | – | · | ·
CCCCOc1cccc(C2/C(=C(/O)c3ccc4c(c3)CC(C)O4)C(=O)C(=O)N2CCN2CCOCC2)c1 (stereo unspecified) | – | – | – | – | – | · | ·
COc1cc(/C=N/NC(=O)CC#N)ccc1Oc1nc(Cl)ncc1F | – | – | – | – | – | · | ·
Cc1cccn2c(=O)c3cc(C(N)=S)c(=N)n(CCCN4CCOCC4)c3nc12 | – | – | – | 22.5 | – | – | –
O=C(Nc1ccc(Cl)c(Cl)c1)O/N=C/c1ccncc1 | – | – | – | 41.8 | – | – | 19.7
COc1cccc(-c2noc(-c3cccnc3)n2)c1 | – | – | – | – | – | · | ·
CN(C)c1cccc(C(=O)Nc2ccc(S(=O)(=O)Nc3nccs3)cc2)c1 | – | – | – | – | – | · | ·
O=C(NNC(=O)c1ccc2ccccc2c1O)c1cccs1 | – | – | – | 40 | – | – | 33
CC(=O)c1cccc(NC(=O)C(OC(=O)c2cccc(S(=O)(=O)N(C)c3ccccc3)c2)c2ccccc2)c1 (stereo unspecified) | – | – | – | 31.0 | – | – | 31.8
O=C1c2cccc3cccc(c23)C(=O)N1Cc1cccnc1 | – | – | – | – | – | · | ·
CCCCn1nnnc1SCC(=O)N1CCCC1 | – | – | – | 21 | – | – | –
CC(C)(C)OC(=O)N1Cc2cc3ccccc3nc2C1 | – | – | – | – | – | · | ·
Nc1ncnc2[nH]c(=S)[nH]c12 | – | – | – | – | – | · | ·
COc1ccc(/C=N/NC(=O)c2ccncc2)cc1[N+](=O)[O-] | – | – | – | – | – | · | ·
Cc1cc(C(=O)N/N=C/c2cc(Cl)cc([N+](=O)[O-])c2O)n[nH]1 | – | – | – | 28.2 | – | – | 33.8
O=S(=O)(c1ccc2nc(-c3ccccc3)[nH]c2c1)N1CCN(c2ccc(Cl)cc2)CC1 | – | – | – | 38 | – | – | –
C/C(=N\NC(=O)c1nnn(-c2nonc2N)c1-c1ccccc1)c1ccccc1O | – | – | – | 49 | – | – | 30
N/C(=N\NS(=O)(=O)c1ccccc1Cl)c1ccccn1 | – | – | – | – | – | · | ·
NS(=O)(=O)c1ccc(NC(=O)c2cccc(N3C(=O)c4ccccc4C3=O)c2)cc1 | – | – | – | 25.3 | – | – | 30.4
COc1ccc(/C=C2\SC(=S)N(CCCC(=O)NNC(=O)c3ccccc3O)C2=O)cc1 | – | – | – | 31 | – | – | 22
O=C(CCCN1C(=O)C(c2ccccc2)Oc2cccnc21)Nc1cccc(F)c1 (stereo unspecified) | – | – | – | – | – | · | ·
Cc1cc(C)c(-c2cc(NC(=O)COC(=O)c3ccc(NC(=O)CC#N)cc3)n(-c3ccccc3)n2)cc1C | – | – | – | 61.1 | – | – | 43.0
